Results from ChEMBL document CHEMBL1938380, “Indole RSK inhibitors. Part 1: discovery and initial SAR” (Bioorg Med Chem Lett, 2012).

Key:
[1] = target: T1, Ribosomal protein S6 kinase alpha-3 (Homo sapiens, UniProt P51812); experiment: Inhibition of RSK2 phosphorylation by luminescence assay
Procedure, shortened: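 Soluble RSK2 enzyme; its phosphorylation activity was read out in a luminescent kinase assay format adapted from a published method.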

[2] = target: T1, Ribosomal protein S6 kinase alpha-3; experiment: Inhibition of RSK2-mediated CREB phosphorylation in HeLa cells expressing luciferase reporter gene; format: cell-based

T1 sequence (P51812 whole entry): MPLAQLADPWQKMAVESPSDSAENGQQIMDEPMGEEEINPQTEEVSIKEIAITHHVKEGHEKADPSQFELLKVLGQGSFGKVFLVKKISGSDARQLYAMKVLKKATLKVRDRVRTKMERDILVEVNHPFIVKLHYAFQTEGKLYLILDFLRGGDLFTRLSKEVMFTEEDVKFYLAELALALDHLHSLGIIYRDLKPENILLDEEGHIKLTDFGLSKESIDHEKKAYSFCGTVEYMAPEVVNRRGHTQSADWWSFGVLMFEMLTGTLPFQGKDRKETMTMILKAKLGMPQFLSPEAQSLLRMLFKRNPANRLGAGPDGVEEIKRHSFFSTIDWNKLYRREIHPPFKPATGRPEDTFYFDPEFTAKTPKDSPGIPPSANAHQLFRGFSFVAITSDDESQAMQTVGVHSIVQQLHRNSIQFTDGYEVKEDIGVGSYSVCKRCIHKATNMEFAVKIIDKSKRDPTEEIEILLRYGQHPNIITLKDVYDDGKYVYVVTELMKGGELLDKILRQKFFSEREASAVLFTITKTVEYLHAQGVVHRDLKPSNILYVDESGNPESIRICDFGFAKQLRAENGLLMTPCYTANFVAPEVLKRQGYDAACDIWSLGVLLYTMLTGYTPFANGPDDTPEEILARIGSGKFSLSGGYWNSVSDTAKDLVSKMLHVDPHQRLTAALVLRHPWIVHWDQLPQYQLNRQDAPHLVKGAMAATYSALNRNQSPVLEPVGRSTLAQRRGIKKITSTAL

Row | Structure (SMILES) | IC50 [1] [nM] | IC50 [2] [nM]
1 | O=C(Nc1ncccn1)c1ccc2cc3n(c2c1)CCCNC3=O | > 10000 | 
2 | O=C(Nc1nccs1)c1ccc2cc3n(c2c1)CCCNC3=O | 2200 | 
3 | Cn1nccc1NC(=O)c1ccc2cc3n(c2c1)CCCNC3=O | > 1000 | 
4 | NC(=O)c1ccccc1NC(=O)c1ccc2cc3n(c2c1)CCCNC3=O |  | 560
5 | O=C(Nc1nc2ccccc2o1)c1ccc2cc3n(c2c1)CCCNC3=O |  | > 10000
6 | CC1CCNC(=O)c2cc3ccc(C(=O)Nc4cccnc4)cc3n21 (centres undefined) |  | 890
7 | CC1CCn2c(cc3ccc(C(=O)Nc4cccnc4)cc32)C(=O)N1 (centres undefined) | 2500 | 
8 | CC(C)n1ncc2cc(NC(=O)c3ccc4cc5n(c4c3)CCCNC5=O)cnc21 |  | 840
9 | O=C(Nc1ncc[nH]1)c1ccc2cc3n(c2c1)CCCNC3=O |  | 290
10 | O=C(NC1CCCCC1)c1ccc2cc3n(c2c1)CCCNC3=O | > 10000 | 
11 | O=C(Nc1cn[nH]c1)c1ccc2cc3n(c2c1)CCCNC3=O |  | > 10000
12 | O=C(NCc1cccnc1)c1ccc2cc3n(c2c1)CCCNC3=O | > 10000 | > 10000
13 | O=C(Nc1ccccn1)c1ccc2cc3n(c2c1)CCCNC3=O |  | 2630
14 | CC1CNC(=O)c2cc3ccc(C(=O)Nc4cccnc4)cc3n2C1 (centres undefined) | 1200 | 4890
15 | O=C(Nc1cccnc1)c1ccc2cc3n(c2c1)CC1(CCOCC1)CNC3=O | > 10000 | 
16 | NCC1CNC(=O)c2cc3ccc(C(=O)Nc4cccnc4)cc3n2C1 (centres undefined) | 1800 | 
17 | NC(=O)c1ccc2cc3n(c2c1)CCCNC3=O | 9100 | 
18 | O=C(Nc1nc2ccccc2s1)c1ccc2cc3n(c2c1)CCCNC3=O | > 10000 | 
19 | O=C(Nc1cnc2ccccc2c1)c1ccc2cc3n(c2c1)CCCNC3=O |  | 340
20 | O=C(Nc1ccccc1)c1ccc2cc3n(c2c1)CCCNC3=O |  | 1930

Results, then the compound that gave them:

Row | IC50 [1] [nM] | IC50 [2] [nM] | Structure (SMILES)
21 | 350 |  | CC1Cn2c(cc3ccc(C(=O)Nc4cccnc4)cc32)C(=O)N1 (centres undefined)
22 | 730 | > 10000 | O=C(Nc1cccnc1)c1ccc2cc3n(c2c1)CCNC3=O
23 | 970 |  | NCC1Cn2c(cc3ccc(C(=O)Nc4cccnc4)cc32)C(=O)N1 (centres undefined)
24 | 180 |  | O=C(Nc1ccc(Cl)cc1)c1ccc2cc3n(c2c1)CCCNC3=O
25 | 45 | 840 | C[C@@H]1NC(=O)c2cc3ccc(C(=O)Nc4cccnc4)cc3n2[C@@H]1C (relative stereo)
26 | 170 | 1630 | CC1CNC(=O)c2cc3ccc(C(=O)Nc4cccnc4)cc3n21 (centres undefined)
27 | 68 | 1130 | O=C(Nc1ccc2ccccc2n1)c1ccc2cc3n(c2c1)CCCNC3=O
28 | 410 |  | O=C(Nc1cccnc1)c1ccc2cc3n(c2c1)CC1(CC1)CNC3=O
29 | 240 | 1940 | O=C(Nc1cccnc1)c1ccc2cc3n(c2c1)CCCNC3=O
30 | 4 | > 10000 | O=C(Nc1nc2ccccc2[nH]1)c1ccc2cc3n(c2c1)CCCNC3=O
31 | 871 |  | C[C@@H]1[C@@H](C)NC(=O)c2cc3ccc(C(=O)Nc4cccnc4)cc3n21 (relative stereo)
32 | 210 | 1550 | CC1(C)CNC(=O)c2cc3ccc(C(=O)Nc4cccnc4)cc3n21
33 | 240 |  | C[C@@H]1CNC(=O)c2cc3ccc(C(=O)Nc4cccnc4)cc3n2[C@@H]1C (relative stereo)
34 | 34 | 620 | O=C(Nc1ccncc1)c1ccc2cc3n(c2c1)CCCNC3=O
